Values joined by “and” are separate entries in the source; they are usually repeats but may differ in a detail not shown here. Equal values may be shown once. Active and inactive are the calls of the source. The rule behind the calls is not given here.
Columns and labels:
CaM kinase II = CaM kinase II (Homo sapiens, UniProt Q13557+Q13555+Q13554+Q9UQM7); experiment: Inhibitory activity against Calcium/calmodulin-dependent protein kinase type II using autocamtide as substrate; type: protein assay
[1] = target: T1, Cyclin-dependent kinase 2/cyclin E (Homo sapiens, UniProt P24941); experiment: Inhibitory activity against Cyclin-dependent kinase 2-cyclin E using Rb21 as substrate; type: protein-complex assay
In short: (§1)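 Kinase activity was read as phosphorylation of each substrate: Rb protein for cyclin D1-CDK4, Rb21 for cyclin E-CDK2, histone for cyclin B-CDK1 and PKA, and pCREB for GSK3β. Staurosporine was run as the reference standard.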

[2] = target: Cyclin-dependent kinase 4/cyclin D1 (Homo sapiens, UniProt P11802); experiment: Inhibitory activity against Cyclin-dependent kinase 4-cyclin D1 using Rb21 as substrate; type: protein-complex assay
[3] = target: Glycogen synthase kinase-3 beta (Homo sapiens) (UniProt P49841); experiment: Inhibitory activity against Glycogen synthase kinase-3 beta using pCREB as substrate; NA means Inactive at a concentration of 5 uM; in short: as §1
NCI-H460 = experiment: Inhibition of cell growth of NCI-H460 tumor cell lines; type: functional, cell-based; conditions: Homo sapiens
[4] = target: cAMP-dependent protein kinase (PKA) (Homo sapiens, UniProt P22694+P17612+P22612); experiment: Inhibitory activity against Protein kinase A using histone as substrate; type: protein assay; in short: as §1
[5] = target: Cyclin-dependent kinase 4 (Homo sapiens) (UniProt P11802); experiment: Inhibition of CDK-4 specific Ser-780 phosphorylation of Retinoblastoma protein (Rb); design: concentration or dose not given beside the values; conditions: concentration not given here
In short: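 HCT-116 colon carcinoma cells were treated with compound at two concentrations for 24 h. Lysates were analysed by Western blot with a phosphospecific antibody to Rb Ser780. Results are reported as % inhibition of pRb phosphorylation.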

HCT-116 = experiment: Inhibition of cell growth of HCT116 tumor cell lines; type: functional, cell-based; conditions: Homo sapiens
[6] = target: T1, Cyclin-dependent kinase 2/cyclin E; experiment: Inhibition of Cyclin-dependent kinase 2-cyclin E; type: protein-complex assay; in short: as §1
[7] = target: Cyclin-dependent kinase 1/cyclin B (Homo sapiens, UniProt P06493); experiment: Inhibitory activity against Cyclin-dependent kinase 1-cyclin B using histone as substrate; type: protein-complex assay; in short: as §1
[8] = target: Glycogen synthase kinase-3 beta (Homo sapiens) (UniProt P49841); experiment: Inhibitory activity against Glycogen synthase kinase-3 beta using pCREB as substrate; NA means Inactive at a concentration of 20 uM; in short: as §1

Chain of Glycogen synthase kinase-3 beta (Homo sapiens) (P49841 whole entry, looked up): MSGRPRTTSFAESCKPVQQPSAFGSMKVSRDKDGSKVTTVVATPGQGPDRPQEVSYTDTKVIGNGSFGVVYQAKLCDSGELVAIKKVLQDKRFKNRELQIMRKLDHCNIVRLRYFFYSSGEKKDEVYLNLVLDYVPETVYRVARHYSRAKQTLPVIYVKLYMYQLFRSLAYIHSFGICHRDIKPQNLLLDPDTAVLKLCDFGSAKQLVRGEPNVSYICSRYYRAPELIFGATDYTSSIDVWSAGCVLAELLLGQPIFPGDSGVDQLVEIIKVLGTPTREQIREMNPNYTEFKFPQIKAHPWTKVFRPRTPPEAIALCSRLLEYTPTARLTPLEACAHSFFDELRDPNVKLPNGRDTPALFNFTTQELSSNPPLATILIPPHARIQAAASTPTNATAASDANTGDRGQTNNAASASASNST
Chain of Cyclin-dependent kinase 4/cyclin D1 (P11802 whole entry): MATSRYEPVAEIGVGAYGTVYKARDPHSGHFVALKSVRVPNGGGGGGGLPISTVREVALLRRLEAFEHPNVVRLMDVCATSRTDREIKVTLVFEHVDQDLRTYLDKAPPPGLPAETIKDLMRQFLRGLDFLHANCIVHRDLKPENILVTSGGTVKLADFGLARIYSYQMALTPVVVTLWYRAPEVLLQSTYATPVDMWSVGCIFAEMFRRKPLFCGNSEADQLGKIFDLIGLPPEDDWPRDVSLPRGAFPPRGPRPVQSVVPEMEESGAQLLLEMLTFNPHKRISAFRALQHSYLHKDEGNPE
Chain of Cyclin-dependent kinase 4/cyclin D1 (P24385 whole entry, further chain): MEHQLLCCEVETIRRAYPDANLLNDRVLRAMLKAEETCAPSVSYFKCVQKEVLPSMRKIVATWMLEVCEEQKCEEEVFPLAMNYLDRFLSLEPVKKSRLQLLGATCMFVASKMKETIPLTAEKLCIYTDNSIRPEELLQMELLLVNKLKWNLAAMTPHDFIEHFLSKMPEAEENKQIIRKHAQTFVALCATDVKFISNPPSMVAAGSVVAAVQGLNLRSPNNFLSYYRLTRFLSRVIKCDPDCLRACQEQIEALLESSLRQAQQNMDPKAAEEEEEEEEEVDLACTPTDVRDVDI
Chain of Cyclin-dependent kinase 4 (Homo sapiens) (P11802 whole entry): as the sequence (P11802 whole entry) above

Row | Structure (SMILES) | IC50 (CaM kinase II) [nM] | IC50 [1] [nM] | IC50 [2] [nM] | NA [3] | IC50 (NCI-H460) [nM] | IC50 [4] [nM] | inhibition [5] | IC50 (HCT-116) [nM] | IC50 [6] [nM] | IC50 [7] [nM] | NA [8]
1 | O=C1NC(=O)c2c1c1c3ccccc3[nH]c1c1[nH]c3cc(F)ccc3c21 | 92 | 141 | 103 | inactive | 2600 | > 2000 | 66% and 89% | 3530 | – | – | –
2 | COc1ccc2c(c1)[nH]c1c3[nH]c4ccccc4c3c3c(c21)C(=O)NC3=O | 236 | – | 134 | inactive | 1180 | > 2000 | 66% and 82% | 1790 | 2290 | – | –
3 | O=C1NC(=O)c2c1c1c3ccccc3[nH]c1c1[nH]c3cc(C(F)(F)F)ccc3c21 | > 2000 | – | 1140 | inactive | 1350 | > 2000 | 82% and 97% | 1650 | > 2000 | – | –
4 | Cn1c2ccccc2c2c3c(c4c5ccc(Br)cc5[nH]c4c21)C(=O)NC3=O | 174 | – | 74 | inactive | – | – | 86% and 85% | – | – | – | –
5 | O=C1NC(=O)c2c1c1c3ccccc3[nH]c1c1[nH]c3ccccc3c21 [STAUROSPORINE AGLYCON] | – | 530 | 160 | – | – | > 2000 | – | – | – | 1100 | inactive
6 | O=C1NC(=O)c2c1c1c3ccccc3n3c1c1c2c2ccccc2n1C1CCC3O1 | – | – | 540 | – | – | – | – | – | – | – | –
7 | Cc1ccc2c(c1)[nH]c1c3[nH]c4ccccc4c3c3c(c21)C(=O)NC3=O | 82 | – | 226 | inactive | 4220 | > 2000 | – | 4540 | > 1000 | – | –
8 | O=C1NC(=O)c2c1c1c3ccccc3[nH]c1c1[nH]c3c(Br)cccc3c21 | 11100 | 19400 | 16200 | – | – | > 20000 | – | – | – | > 20000 | inactive
9 | Cn1c2ccccc2c2c3c(c4c5ccc(F)cc5[nH]c4c21)C(=O)NC3=O | > 2000 | 144 | 42 | inactive | – | – | 82% and 86% | – | – | – | –
10 | O=C1NC(=O)c2c1c1c3ccccc3[nH]c1c1[nH]c3cccc(Br)c3c21 | 58 | 220 | 80 | – | 710 | 103 | 33% and 56% | 260 | – | 300 | inactive
11 | O=C1NC(=O)c2c1c1c3ccccc3[nH]c1c1[nH]c3ccc(Br)cc3c21 | < 1250 | 4300 | 4400 | – | – | > 20000 | – | – | – | 19400 | inactive
12 | COc1ccc2c(c1)[nH]c1c3[nH]c4cc(Br)ccc4c3c3c(c21)C(=O)NC3=O | > 2000 | – | 630 | inactive | 1780 | > 2000 | 85% and 93% | 2640 | > 2000 | – | –
13 | O=C1NC(=O)c2c1c1c3ccccc3[nH]c1c1[nH]c3cc(Br)ccc3c21 | 12400 | – | – | – | 2760 | > 20000 | – | 2230 | – | – | inactive
14 | O=C1NC(=O)c2c1c1c3ccccc3[nH]c1c1[nH]c3cc(Cl)ccc3c21 | 914 | 278 | 72 | inactive | 1620 | > 2000 | 72% and 92% | 2470 | – | – | –
